Source: ChEMBL document CHEMBL2029317, “(Z)-2-(2-bromophenyl)-3-{[4-(1-methyl-piperazine)amino]phenyl}acrylonitrile (DG172): an orally bioavailable PPARβ/δ-selective ligand with inverse agonistic properties” (J Med Chem, 2012)
Activity calls are given as the source filed them. The rule behind the calls is not given here.

What was measured:
[1] = target: T1, Peroxisome proliferator-activated receptor alpha (Homo sapiens) (UniProt Q07869); assay: Displacement of fluormone Pan-PPAR Green from PPARalpha at 100 to 1000 nM after 60 mins by TR-FRET assay
T1 sequence (whole entry): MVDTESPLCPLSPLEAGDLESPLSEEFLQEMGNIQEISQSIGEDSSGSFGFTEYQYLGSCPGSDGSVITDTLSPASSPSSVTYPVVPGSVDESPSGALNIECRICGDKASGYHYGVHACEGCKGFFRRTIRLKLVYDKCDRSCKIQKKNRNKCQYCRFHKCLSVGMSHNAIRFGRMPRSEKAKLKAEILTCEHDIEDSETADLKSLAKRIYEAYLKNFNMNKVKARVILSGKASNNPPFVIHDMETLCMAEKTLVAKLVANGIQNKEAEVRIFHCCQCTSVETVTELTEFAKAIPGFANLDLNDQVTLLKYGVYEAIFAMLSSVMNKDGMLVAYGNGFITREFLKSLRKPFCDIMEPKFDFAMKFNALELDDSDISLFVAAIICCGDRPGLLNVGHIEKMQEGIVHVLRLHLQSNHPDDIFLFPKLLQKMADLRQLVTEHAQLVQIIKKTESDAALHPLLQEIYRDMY

[2] = target: T2, Peroxisome proliferator-activated receptor gamma (Mus musculus) (UniProt P37238); assay: Antagonist activity at PPARgamma in mouse NIH3T3 cells coexpressing LexA assessed as decrease in GW1929-induced transcriptional activation at 1 uM after 48 hrs by luciferase reporter gene assay relative to control; type: functional, cell-based
T2 sequence (whole entry): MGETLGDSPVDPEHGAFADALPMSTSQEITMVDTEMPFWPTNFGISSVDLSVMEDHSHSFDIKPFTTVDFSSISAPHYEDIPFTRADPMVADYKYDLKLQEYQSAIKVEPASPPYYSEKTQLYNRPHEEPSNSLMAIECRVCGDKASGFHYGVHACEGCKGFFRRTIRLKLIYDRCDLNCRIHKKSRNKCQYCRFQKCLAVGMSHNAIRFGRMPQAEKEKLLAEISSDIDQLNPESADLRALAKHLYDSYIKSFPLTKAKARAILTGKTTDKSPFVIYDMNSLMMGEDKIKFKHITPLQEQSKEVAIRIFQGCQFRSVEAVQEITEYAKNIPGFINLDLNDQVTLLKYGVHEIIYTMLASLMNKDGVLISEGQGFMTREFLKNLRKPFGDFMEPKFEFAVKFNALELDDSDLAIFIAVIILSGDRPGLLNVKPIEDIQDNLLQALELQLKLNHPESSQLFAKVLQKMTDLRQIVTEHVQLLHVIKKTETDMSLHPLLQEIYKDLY
Outline: (§1)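 NIH3T3 cells were transfected with LexA-PPARα, -PPARβ/δ or -PPARγ fusion plasmids plus the 7L-TATAi luciferase reporter. From 4 h post-transfection, cells received inhibitory ligand (1 μM) for 48 h. Agonists followed: GW7647 300 nM (PPARα), L165,041 1 μM (PPARβ/δ) or GW1929 300 nM (PPARγ), or agonist solvent. Induction is luciferase activity with agonist relative to solvent; triplicates with t test.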

[3] = target: T3, Peroxisome proliferator-activated receptor alpha (Mus musculus) (UniProt P23204); assay: Antagonist activity at PPARalpha in mouse NIH3T3 cells coexpressing LexA assessed as decrease in GW7647-induced transcriptional activation at 1 uM after 48 hrs by luciferase reporter gene assay relative to control; type: functional, cell-based; outline: as §1
T3 sequence (whole entry): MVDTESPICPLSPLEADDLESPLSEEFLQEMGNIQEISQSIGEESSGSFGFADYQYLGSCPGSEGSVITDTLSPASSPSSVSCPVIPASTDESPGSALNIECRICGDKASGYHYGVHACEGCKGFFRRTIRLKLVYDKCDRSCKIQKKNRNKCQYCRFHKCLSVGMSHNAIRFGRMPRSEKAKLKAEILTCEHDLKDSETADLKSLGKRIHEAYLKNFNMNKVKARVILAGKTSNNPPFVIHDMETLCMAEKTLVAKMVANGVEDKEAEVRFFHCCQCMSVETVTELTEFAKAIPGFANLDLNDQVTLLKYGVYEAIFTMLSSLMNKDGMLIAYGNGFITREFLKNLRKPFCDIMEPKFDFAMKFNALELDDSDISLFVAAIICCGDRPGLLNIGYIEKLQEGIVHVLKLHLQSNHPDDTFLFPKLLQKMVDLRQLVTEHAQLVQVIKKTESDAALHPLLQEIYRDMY

[4] = target: T4, Peroxisome proliferator-activated receptor delta (Mus musculus, UniProt P35396); assay: Displacement of fluormone Pan-PPAR Green from mouse recombinant GST-tagged PPARbeta/delta LBD after 60 mins by TR-FRET assay
T4 sequence (P35396 whole entry): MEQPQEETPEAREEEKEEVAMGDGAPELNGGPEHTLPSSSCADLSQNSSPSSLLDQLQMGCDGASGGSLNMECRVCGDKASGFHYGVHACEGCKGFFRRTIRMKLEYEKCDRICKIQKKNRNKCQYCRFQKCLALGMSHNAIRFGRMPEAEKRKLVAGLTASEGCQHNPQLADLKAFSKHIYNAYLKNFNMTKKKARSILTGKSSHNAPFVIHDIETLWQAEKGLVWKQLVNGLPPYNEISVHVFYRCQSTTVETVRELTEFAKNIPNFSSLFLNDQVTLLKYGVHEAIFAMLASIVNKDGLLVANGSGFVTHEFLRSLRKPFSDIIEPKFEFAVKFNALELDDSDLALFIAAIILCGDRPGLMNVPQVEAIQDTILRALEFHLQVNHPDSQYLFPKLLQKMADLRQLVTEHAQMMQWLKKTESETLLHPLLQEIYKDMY

[5] = target: T5, Peroxisome proliferator-activated receptor delta (Mus musculus) (UniProt P35396); assay: Displacement of fluormone Pan-PPAR Green from mouse recombinant GST-tagged PPARbeta/delta LBD at 1 uM after 60 mins by TR-FRET assay
T5 sequence (whole entry): T4 sequence (P35396 whole entry)
Outline: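 Competitive binding by LanthaScreen TR-FRET: recombinant GST-PPARβ/δ LBD, detected through a terbium-labelled anti-GST antibody, was incubated with Fluormone Pan-PPAR Green. Compound was tested at 1 μM. Read-out is the 520 nm/495 nm emission ratio after terbium excitation, as averages of triplicates ± SD.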

Row | Compound | Activity [1] | Activity [2] | Activity [3] | IC50 [4] | Activity [5]
1 | CN1CCN(c2ccc(/C=C(\C#N)c3ccccc3Br)cc2)CC1 | inactive | inactive | inactive | 26.9 nM | Active
2 | CN(C)c1ccc(/C=C(\C#N)c2ccccc2Cl)cc1 | inactive | inactive | inactive | 180 nM | Active
